Sampled rows, rich in hits. Any-hit rate of the full collection: about 2.9%.
SENP8 block-1 = SENP8 protease inhibitors, primary screen, biochemical, luminescence; AID 2540, 2010; Sentrin-specific protease 8 (Homo sapiens), Q96LD8; inhibition, % at 10 µM; purified SENP8, Z-RLRGG-aminoluciferin cleavage; 330,000 compounds, 1.2% hits; in the data active means inhibition above about 50%
Target sequence (Q96LD8 whole entry, looked up): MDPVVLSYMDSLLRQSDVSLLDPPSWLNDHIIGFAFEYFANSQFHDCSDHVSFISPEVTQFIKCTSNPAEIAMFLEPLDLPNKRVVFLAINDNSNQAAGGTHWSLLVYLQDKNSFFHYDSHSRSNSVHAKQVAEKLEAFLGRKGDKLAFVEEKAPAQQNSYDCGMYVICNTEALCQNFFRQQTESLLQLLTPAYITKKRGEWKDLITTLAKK
SENP7 block = SENP7 protease inhibitors, primary screen, biochemical, luminescence, uHTS | Sentrin-specific protease 7 (Homo sapiens), Q9BQF6 | recombinant SENP7, Z-RLRGG-aminoluciferin luminescence, 40 min | inhibition, % at 5 µM | 330,000 compounds, 1.5% hits | AID 434973, 2010;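 active means inhibition above about 50% at the single test dose, limit read from the data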
SENP8 block-2 = human SENP8 protease inhibitors, primary screen, biochemical, fluorescence, Nedd8 protein substrate, uHTS | Sentrin-specific protease 8 (Homo sapiens), Q96LD8 | recombinant SENP8 | inhibition, % at 20 µM | 360,000 compounds, 0.64% hits | AID 602440, 2012; in the data active means inhibition mostly above about 40%, no sharp cut-off; inactive means mostly below about 27%
SENP1 FRET inh = human SENP1 catalytic domain inhibitors, primary screen, biochemical, FRET, uHTS; Sentrin-specific protease 1 (Homo sapiens), Q9P0U3; recombinant SENP1 catalytic domain, CyPet-SUMO1-YPet FRET cleavage; inhibition, % at 10 µM; 360,000 compounds, 0.21% hits; AID 624204, 2012;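 active means inhibition at least 30% at 10 µM, raw YFP signal under a set limit, fluorescence ratio 0.5 to 1.5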
Target sequence (Q9P0U3 419-644 limits assumed): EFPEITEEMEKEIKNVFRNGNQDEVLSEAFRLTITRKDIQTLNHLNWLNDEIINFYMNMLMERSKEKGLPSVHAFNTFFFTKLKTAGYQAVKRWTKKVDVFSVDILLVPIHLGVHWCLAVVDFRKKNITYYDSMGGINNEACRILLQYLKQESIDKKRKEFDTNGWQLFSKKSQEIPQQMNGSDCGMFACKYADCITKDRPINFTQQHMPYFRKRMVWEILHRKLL
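Test system: human SENP1 catalytic domain; medium: Tris pH 8 buffer plus EDTA, NaCl, BME, BSA, NP40, catalase; incubation: 50 min reaction at room temperature; technique: FRET, CFP and YFP emission; controls: no-enzyme low control and enzyme-plus-DMSO high control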
HSP90 inh = HSP90 inhibitors, primary screen, cell lysate, luminescence; Heat shock protein HSP 90 (rabbit reticulocyte lysate; luciferase refolding); Rabbit reticulocyte lysate, luciferase refolding luminescence, 3 h; inhibition, % at 5.6 µM; 290,000 compounds, 0.91% hits; AID 1789, 2009;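 active means inhibition above the screen-wide mean plus 3 SD, computed separately per campaign, cut at about 16% in these data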;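 further: inhibitors lower the luminescence because luciferase stays unfolded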
SENP6 block = SENP6 protease inhibitors, primary screen, biochemical, luminescence, uHTS; Sentrin-specific protease 6 (Homo sapiens), Q9GZR1; Recombinant SENP6 catalytic domain, aminoluciferin luminescence; inhibition, % at 10 µM; 330,000 compounds, 1.8% hits;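 active means inhibition above about 50% at the single tested dose, limit read from the data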
SENP8 confirm = SENP8 protease inhibitors, retest, confirmation, biochemical, luminescence, single concentration | shares compounds with SENP7 block | 6,200 compounds, 40% hits | Recombinant SENP8, Z-RLRGG-aminoluciferin luminescence, 60 min | inhibition, % at 12.5 µM;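 active means mean inhibition across replicates above about 50%, limit read from the data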
SENP6 conf = SENP6 protease inhibitors, confirmation, biochemical, luminescence, single concentration; inhibition, % at 12.5 µM; recombinant SENP6, Z-RLRGG-aminoluciferin luminescence; 6,200 compounds, 58% hits; shares compounds with SENP7 block
SENP7 conf = SENP7 protease inhibitors, retest, confirmation, biochemical, luminescence, single concentration. AID 488917, 2010. shares compounds with SENP7 block. inhibition, % at 12.5 µM. recombinant SENP7, Z-RLRGG-aminoluciferin luminescence, 40 min. 6,200 compounds, 69% hits
Casp3 SENP sel = caspase-3 protease inhibitors, confirmation, selectivity assay for SENP inhibitor project, biochemical, single concentration; 6,200 compounds, 60% hits; shares compounds with SENP7 block; inhibition, % at 12.5 µM; purified caspase-3, Z-DEVD-aminoluciferin luminescence, 60 min; AID 488918, 2010;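 active means mean inhibition above about 50%, limit read from the data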
Target sequence (P42574 28-227 limits assumed): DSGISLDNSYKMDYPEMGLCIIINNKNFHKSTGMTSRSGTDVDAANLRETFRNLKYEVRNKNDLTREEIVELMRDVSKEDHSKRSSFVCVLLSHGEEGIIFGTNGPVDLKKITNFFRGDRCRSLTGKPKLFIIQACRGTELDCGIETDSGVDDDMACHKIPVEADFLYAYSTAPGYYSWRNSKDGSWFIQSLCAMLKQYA
SENP luc ctr = counter-screen for SENP inhibitors: luminescence interference. shares compounds with SENP7 block. Pre-incubated SENP8/Z-RLRGG-aminoluciferin, luciferase luminescence interference. inhibition, % at 12.5 µM. 6,200 compounds, 39% hits. AID 488919;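 active means mean inhibition above about 50% when retested at one dose, limit read from the data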
A number is an active result.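 How the source made its calls, unless noted: active means mean inhibition above about 50% in the one-dose retest (limit read from the data); inactive means the rest.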

O=C(OCc1nnc(-c2ccc([N+](=O)[O-])cc2)o1)c1ccc(F)c(S(=O)(=O)N2CCOCC2)c1 was read as SENP8 block-1 inactive, SENP7 block inactive, SENP8 block-2 inactive, SENP1 FRET inh inactive and SENP6 block inactive.
Screening CN(C)c1ccc(N/C=C/C(=O)c2ccccc2)cc1 returned SENP8 block-1 95, SENP7 block 102, SENP8 block-2 inactive, SENP1 FRET inh inactive, HSP90 inh inactive, SENP6 block 96, SENP8 confirm 70, SENP6 conf 94, SENP7 conf 100, Casp3 SENP sel 97 and SENP luc ctr inactive.
For COc1cccc2sc3ccc(NCCC4CCCN4C)cc3c(=O)c12 (stereo not drawn) the results were SENP8 block-1 inactive, SENP7 block inactive, SENP8 block-2 inactive, SENP1 FRET inh inactive, HSP90 inh inactive and SENP6 block inactive.
Screening c1ccc2nc(-c3ccc(-n4ccnc4)cc3)ccc2c1 returned SENP8 block-1 61.0, SENP7 block 72.5, SENP8 block-2 inactive, SENP1 FRET inh inactive, HSP90 inh inactive, SENP6 block inactive, SENP8 confirm inactive, SENP6 conf 80.6, SENP7 conf inactive, Casp3 SENP sel inactive and SENP luc ctr inactive.
Cc1ccccc1Nc1nc(NCc2ccco2)c2ccccc2n1 was read as SENP8 block-1 inactive, SENP7 block inactive, SENP8 block-2 inactive, SENP1 FRET inh inactive, HSP90 inh inactive and SENP6 block inactive.
`O=C(O)c1cccc(NC(=O)c2ccc(COc3ccc(Cl)cc3)cc2)c1` gave SENP8 block-1 53, SENP7 block inactive, SENP8 block-2 inactive, SENP1 FRET inh inactive, HSP90 inh inactive, SENP6 block 70, SENP8 confirm inactive, SENP6 conf inactive, SENP7 conf 59, Casp3 SENP sel inactive and SENP luc ctr inactive.
For CC(C)(O)C(=O)N=Nc1c(O)[nH]c2ccccc12 the results were SENP8 block-1 inactive, SENP7 block inactive, SENP8 block-2 inactive, SENP1 FRET inh inactive, HSP90 inh inactive and SENP6 block inactive.
Screening CCCCN1CCC(COC(=O)c2cc(Cl)c(N)c3c2OCCO3)CC1 returned SENP8 block-1 inactive, SENP7 block inactive, SENP8 block-2 inactive, SENP1 FRET inh inactive and SENP6 block inactive.
Screening O=C(OCc1ccccc1Cl)c1cccnc1Cl returned SENP8 block-1 inactive, SENP7 block inactive, SENP8 block-2 inactive, SENP1 FRET inh inactive, HSP90 inh inactive, SENP6 block 63.0, SENP8 confirm inactive, SENP6 conf inactive, SENP7 conf 71.6, Casp3 SENP sel inactive and SENP luc ctr inactive.
Screening O=C(Nc1ccccc1Cl)Nc1ccccc1Cl returned SENP8 block-1 inactive, SENP7 block inactive, SENP8 block-2 inactive, SENP1 FRET inh inactive, HSP90 inh inactive and SENP6 block inactive.
Oc1c(N=Nc2ccc(F)cc2)ccc2ccccc12 was read as SENP8 block-1 86, SENP7 block 99, SENP8 block-2 42, SENP1 FRET inh inactive, HSP90 inh inactive, SENP6 block 82, SENP8 confirm inactive, SENP6 conf inactive, SENP7 conf inactive, Casp3 SENP sel 78 and SENP luc ctr inactive.
Screening N/C(=N\OC(=O)CCC1CCCC1)c1ccccn1 returned SENP8 block-1 67, SENP7 block 68, SENP8 block-2 inactive, SENP1 FRET inh inactive, HSP90 inh inactive, SENP6 block 87, SENP8 confirm 82, SENP6 conf 80, SENP7 conf 95, Casp3 SENP sel 91 and SENP luc ctr 83.
Screening O=C(Nc1nc2ccc(Cl)cc2s1)c1ccc(Br)o1 returned SENP8 block-1 inactive, SENP7 block 59, SENP8 block-2 inactive, SENP1 FRET inh inactive, HSP90 inh inactive, SENP6 block 53, SENP8 confirm inactive, SENP6 conf inactive, SENP7 conf inactive, Casp3 SENP sel inactive and SENP luc ctr inactive.
For O=[N+]([O-])c1ccccc1/C=N/Nc1nccnc1Cl the results were SENP8 block-1 inactive, SENP7 block inactive, SENP8 block-2 inactive, SENP1 FRET inh inactive, HSP90 inh inactive and SENP6 block inactive.
Cc1cn([C@H]2C[C@H](O)[C@@H](CNCc3cnc(N4CCOCC4)s3)O2)c(=O)[nH]c1=O was read as SENP8 block-2 inactive and SENP1 FRET inh inactive.
For COc1ccc(N/C=C2\CCOC2=O)cc1 the results were SENP8 block-1 inactive, SENP7 block inactive, SENP8 block-2 inactive, SENP1 FRET inh inactive, HSP90 inh inactive and SENP6 block inactive.
`O=C(Cc1cc(=O)[nH][nH]1)N/N=C/c1c(F)cccc1Cl` gave SENP8 block-1 inactive, SENP7 block inactive, SENP8 block-2 inactive, SENP1 FRET inh inactive, HSP90 inh inactive and SENP6 block inactive.
Screening COc1ccc2oc(C(=O)N(C)CCOc3ccccc3)c(C)c2c1 returned SENP8 block-1 inactive, SENP7 block inactive, SENP8 block-2 inactive, SENP1 FRET inh inactive, HSP90 inh inactive and SENP6 block inactive.
CNC(=O)COC(=O)c1ccc(-c2nc3ccccc3s2)s1 was read as SENP8 block-1 93, SENP7 block 97, SENP8 block-2 inactive, SENP1 FRET inh inactive, HSP90 inh inactive, SENP6 block 97, SENP8 confirm inactive, SENP6 conf inactive, SENP7 conf 51, Casp3 SENP sel 52 and SENP luc ctr inactive.
For Cc1ccc(-c2csc(NC(=O)c3ccccc3F)c2C(=O)O)cc1 the results were SENP8 block-1 80, SENP7 block inactive, SENP8 block-2 inactive, SENP1 FRET inh inactive, HSP90 inh inactive, SENP6 block 82, SENP8 confirm inactive, SENP6 conf 85, SENP7 conf 93, Casp3 SENP sel 84 and SENP luc ctr 59.

Bioassay records as filed in PubChem BioAssay.
